We go through six compounds from ChEMBL document CHEMBL1124794, “Synthesis, chemistry, and antineoplastic activity of alpha-halopyridinium salts: potential pyridone prodrugs of acylated vinylogous carbinolamine tumor inhibitors” (J Med Chem, 1990).

The structures appear in SMILES notation.

The term half-life denotes how long it takes for the measured level to halve. The T/C is the result in the treated group divided by that in the control group, in per cent.

Series [1] in a line: Half life of the compound. Type of series: ADME.
The nature of series [2]: Hydrolysis were done at 25 degree C in 0.05 M phosphate buffer (pH 7.4). Type of series: ADME. The essentials: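 Model pyridinium salts were hydrolysed to pyridones at 25 °C in 0.05 M phosphate buffer, pH 7.4. Decay of the pyridinium UV absorption maximum was monitored over time, giving pseudo-first-order k_obs and half-life.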
Series [3] concerns P388. As to the kind of experiment: In vivo body weight difference was determined in P388 Lymphocytic Leukemia in CD2F1 mice at the dose of 200 mg/kg. Type of series: functional, Mus musculus.
Series [4] has as its system P388. As to the kind of experiment: In vivo body weight difference was determined in P388 Lymphocytic Leukemia in CD2F1 mice at the dose of 25 mg/kg. Type of series: functional, Mus musculus.
Series [5] relates to P388. Kind of series: In vivo activity against P388 Lymphocytic Leukemia in CD2F1 mice at the dose of 50 mg/kg, activity expressed as % T/C. Type of series: functional, Mus musculus. Put shortly:
(§1)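 CD2F1 mice were inoculated with ascitic fluid holding ca. 10^6 P388 cells. Drug was given daily from 24 h after inoculation, from solutions or suspensions made fresh each day, some as a saline suspension. TDS is survivors/initial animals on day 5. BWD is body weight on day 5 minus day 1. %T/C compares median survival of treated and control mice.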

In series [6] the test system is P388. As to the kind of experiment: In vivo activity against P388 Lymphocytic Leukemia in CD2F1 mice at the dose of 200 mg/kg, activity expressed as TDS; 4/4. Type of series: functional, Mus musculus. Put shortly:
as §1

In series [7] the test system is P388. Kind of series: In vivo activity against P388 Lymphocytic Leukemia in CD2F1 mice at the dose of 100 mg/kg, activity expressed as TDS; 4/4. Type of series: functional, Mus musculus. Put shortly: as §1
The subject of series [8] is P388. Kind of series: In vivo activity against P388 Lymphocytic Leukemia in CD2F1 mice at the dose of 50 mg/kg, activity expressed as TDS; 4/4. Type of series: functional, Mus musculus. Put shortly:
as §1

For series [9], the system named is P388. Kind of series: In vivo activity against P388 Lymphocytic Leukemia in CD2F1 mice at the dose of 25 mg/kg, activity expressed as % T/C. Type of series: functional, Mus musculus. The essentials: as §1
Series [10] has as its system P388. As to the kind of experiment: In vivo body weight difference was determined in P388 Lymphocytic Leukemia in CD2F1 mice at the dose of 50 mg/kg. Type of series: functional, Mus musculus.
Series [11] has as its system P388. Kind of series: In vivo body weight difference was determined in P388 Lymphocytic Leukemia in CD2F1 mice at the dose of 100 mg/kg. Type of series: functional, Mus musculus.
For series [12], the system named is P388. As to the kind of experiment: In vivo activity against P388 Lymphocytic Leukemia in CD2F1 mice at the dose of 25 mg/kg, activity expressed as TDS; 4/4. Type of series: functional, Mus musculus. The essentials:
as §1

The subject of series [13] is P388. As to the kind of experiment: In vivo activity against P388 Lymphocytic Leukemia in CD2F1 mice at the dose of 100 mg/kg, activity expressed as % T/C. Type of series: functional, Mus musculus. Put shortly:
as §1

Series [14] has as its system P388. As to the kind of experiment: In vivo activity against P388 Lymphocytic Leukemia in CD2F1 mice at the dose of 200 mg/kg, activity expressed as % T/C. Type of series: functional, Mus musculus. The essentials: as §1

`Cc1cc(Cl)c(Cl)[n+](C)c1.O=S(=O)([O-])C(F)(F)F` showed a half-life in series [1] of 756 min. For the same compound, in [2], the K obs came out at 0.055 h⁻¹.
For the compound `CC(C)NC(=O)OCc1c(COC(=O)NC(C)C)c(-c2cc(Br)c(Cl)[n+](C)c2)n2c1CCC2.[I-]`, the BWD in the series on P388 [3] is reported as -0.7 g; in the series with P388 [4], -0.6 g; in the series with P388 [10] it was -0.4 g; with P388 [11], -1 g. Moreover, the T/C in the series on P388 [5] amounted to 118%; with P388 [9], 124%; with P388 [13], 122%; in the series on P388 [14] it was 105%. For the same compound, the TDS in the series with P388 [6], with P388 [7], in the series on P388 [8] and in the series with P388 [12] was 4 each time.
On to `Cc1ccc(F)[n+](C)c1.O=S(=O)([O-])C(F)(F)F`, for which the half-life in series [1] came out at 11.4 min. Further, the K obs in [2] amounted to 3.63 h⁻¹.
In the case of `CCOC(=O)c1cc[n+](C)c(Br)c1.O=S(=O)([O-])C(F)(F)F`, in series [1], the half-life was 3460 min. Further, the K obs in series [2] was determined as 0.012 h⁻¹.
`Cc1ccc(Cl)[n+](C)c1.O=S(=O)([O-])C(F)(F)F` had a half-life in series [1] of 16100 min. Moreover, the K obs in [2] is 0.0425 h⁻¹.
In the case of `CCOC(=O)c1cc(Cl)[n+](C)c(Cl)c1.CS(=O)(=O)[O-]`, in series [1], the half-life worked out at 126 min. The compound also gave a K obs in series [2] of 6.84 h⁻¹.
